# Activity calls are given as the source filed them. The calls are words filed in the database; no cut-off is given here.
# Tests used:
# [1] = tested on: Plasmodium falciparum; experiment: Antiplasmodial activity against chloroquine-susceptible Plasmodium falciparum NF54 infected in human erythrocytes assessed as inhibition of [3H]hypoxanthine uptake after 48 hrs; assay type: functional, organism-based
# Summary of the method: (§1)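 Asynchronous ring-stage cultures in human A Rh+ erythrocytes (RPMI 1640, HEPES, NaHCO3, hypoxanthine, 0.5% Albumax II, 5% CO2, 37 C), 1% parasitemia; top final drug concentration 30 μM. After 24 h, [3H]-hypoxanthine (0.2 μCi/well) added, further 48 h incubation; plates freeze-thawed, harvested, uptake counted; IC50 calculated.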
# [2] = tested on: Plasmodium falciparum; experiment: Antiplasmodial activity against chloroquine, pyrimethamine, cycloguanil-resistant Plasmodium falciparum K1 infected in human erythrocytes assessed as inhibition of [3H]hypoxanthine uptake after 48 hrs; assay type: functional, organism-based; summary of the method: as §1
# [3] = tested on: Plasmodium falciparum; experiment: Antiplasmodial activity against chloroquine-resistant Plasmodium falciparum Dd2 infected in human erythrocytes assessed as inhibition of [3H]hypoxanthine uptake after 48 hrs; assay type: functional, organism-based
# Summary of the method: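 Ring-stage infected erythrocytes (0.5% parasitemia, 2.5% hematocrit) exposed to compounds 48 h, then radioactive hypoxanthine 24 h; radioactivity in precipitable material taken as proliferation index for IC50.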
# [4] = tested on: Plasmodium falciparum; experiment: Antiplasmodial activity against chloroquine-susceptible Plasmodium falciparum 3D7 infected in human erythrocytes assessed as inhibition of [3H]hypoxanthine uptake after 48 hrs; assay type: functional, organism-based
# Summary of the method: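 Culture in RPMI 1640 with 10% human serum, 25 mM HEPES, 25 mM NaHCO3, A-positive blood, 10% O2/5% CO2/85% N2, 37 C. Isotopic microtest: 0.5% parasitemia, 1.5% hematocrit, 1 μCi tritiated hypoxanthine at time zero, 48 h; freeze-thaw lysis, filter harvest, scintillation count. IC50 = 50% uptake versus drug-free control, nonlinear regression of log dose-response curves.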
# [5] = tested on: Plasmodium falciparum; experiment: Antiplasmodial activity against chloroquine-susceptible Plasmodium falciparum D6 infected in human erythrocytes assessed as inhibition of [3H]hypoxanthine uptake after 48 hrs; assay type: functional, organism-based
# Summary of the method: (§2)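 Strains were cultured in A-positive human blood in RPMI 1640 with 10% human serum, 25 mM HEPES and 25 mM NaHCO3, under 10% O2/5% CO2/85% N2 at 37 °C. Microtests used 0.5% parasitemia and 1.5% hematocrit. Tritiated hypoxanthine (1 μCi/well) was added at time zero, then 48 h incubation, freeze-thaw, harvest and scintillation counting. IC50 was taken by nonlinear regression against drug-free controls.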
# [6] = tested on: Plasmodium falciparum; experiment: Antiplasmodial activity against chloroquine-susceptible Plasmodium falciparum 8425 infected in human erythrocytes assessed as inhibition of [3H]hypoxanthine uptake after 48 hrs; assay type: functional, organism-based; summary of the method: as §2
# [7] = tested on: Plasmodium falciparum; experiment: Antiplasmodial activity against chloroquine-susceptible Plasmodium falciparum Voll infected in human erythrocytes assessed as inhibition of [3H]hypoxanthine uptake after 48 hrs; assay type: functional, organism-based; summary of the method: as §2
# [8] = tested on: Plasmodium falciparum; experiment: Antiplasmodial activity against chloroquine-susceptible Plasmodium falciparum L1 infected in human erythrocytes assessed as inhibition of [3H]hypoxanthine uptake after 48 hrs; assay type: functional, organism-based; summary of the method: as §2
# [9] = tested on: Plasmodium falciparum; experiment: Antiplasmodial activity against chloroquine-susceptible Plasmodium falciparum PA infected in human erythrocytes assessed as inhibition of [3H]hypoxanthine uptake after 48 hrs; assay type: functional, organism-based; summary of the method: as §2
# [10] = tested on: Plasmodium falciparum; experiment: Antiplasmodial activity against chloroquine-susceptible Plasmodium falciparum Bres infected in human erythrocytes assessed as inhibition of [3H]hypoxanthine uptake after 48 hrs; assay type: functional, organism-based; summary of the method: as §2
# [11] = tested on: Plasmodium falciparum; experiment: Antiplasmodial activity against chloroquine-susceptible Plasmodium falciparum FCR3 infected in human erythrocytes assessed as inhibition of [3H]hypoxanthine uptake after 48 hrs; assay type: functional, organism-based; summary of the method: as §2
# [12] = tested on: Plasmodium falciparum; experiment: Antiplasmodial activity against chloroquine-susceptible Plasmodium falciparum W2 infected in human erythrocytes assessed as inhibition of [3H]hypoxanthine uptake after 48 hrs; assay type: functional, organism-based; summary of the method: as §2
# [13] = tested on: Plasmodium falciparum; experiment: Antiplasmodial activity against chloroquine-susceptible Plasmodium falciparum K2 infected in human erythrocytes assessed as inhibition of [3H]hypoxanthine uptake after 48 hrs; assay type: functional, organism-based; summary of the method: as §2
# [14] = tested on: Plasmodium falciparum; experiment: Antiplasmodial activity against chloroquine-susceptible Plasmodium falciparum K14 infected in human erythrocytes assessed as inhibition of [3H]hypoxanthine uptake after 48 hrs; assay type: functional, organism-based; summary of the method: as §2
# [15] = tested on: Plasmodium falciparum; experiment: Antiplasmodial activity against chloroquine-susceptible Plasmodium falciparum FCM29 infected in human erythrocytes assessed as inhibition of [3H]hypoxanthine uptake after 48 hrs; assay type: functional, organism-based; summary of the method: as §2
# [16] = tested on: MRC5; experiment: Cytotoxicity against human MRC5 after 3 days; assay type: cell-based; settings: MRC5, 72 h
# Summary of the method: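 MRC-5SV2 cells were grown in Earle's MEM with 5% FCSi and plated at about 10^4 cells/well. After 3 days of incubation, viability was read fluorimetrically with resazurin (ex 550/em 590 nm). Growth reduction was expressed relative to untreated control wells, and CC50 was derived.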
# [17] = tested on: NCH89; experiment: Antiproliferative activity against human carmustine-resistant NCH-89 cells assessed as BrdU incorporation after 48 hrs; assay type: functional, cell-based; settings: NCH89, 48 h
# Summary of the method: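 NCH89 glioblastoma cells were seeded at 7 × 10^3 cells/well in replicate wells for 24 h. Compound was then added at 0.1-100 μM. After 48 h, BrdU was added at 100 μM final, and incorporation was detected with a BrdU labeling/detection kit.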
# [18] = target: Nucleic Acid; experiment: Binding affinity to pUC18 DNA at pH 7.5 by UV-Vis spectrophotometry analysis; assay type: nucleic-acid assay
# Summary of the method: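 A 10 μM drug solution was titrated at room temperature with linearized pUC18 DNA (50% AT), 0.1-50 μM base pairs final. Buffer was TE (10 mM Tris-HCl, 0.1 mM EDTA) with 5 mM NaCl, ionic strength 12 mM. UV-Vis absorption spectra were recorded at 220-380 nm. Kd = DNA concentration at which half the drug is bound.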
# [19] = target: Nucleic Acid; experiment: Binding affinity to pUC18 DNA at pH 7.5 by spectrofluorimetry analysis; assay type: nucleic-acid assay
# Summary of the method: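 A 1-10 μM drug solution was titrated at room temperature with linearized pUC18 DNA (50% AT), 0.1-50 μM base pairs final, in TE buffer with 5 mM NaCl (ionic strength 12 mM). Fluorescence used excitation at 320 nm and emission at 340-500 nm, corrected for buffer and instrument response. Kd = DNA concentration giving half-bound drug.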
# [20] = tested on: Nucleic Acid; experiment: Binding affinity to pUC18 DNA containing 50% AT assessed as maximum melting temperature at 1 uM by spectrophotometry analysis; assay type: nucleic-acid assay
# Summary of the method: (§3)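 Drug at 1 μM was mixed with DNA at 15 μM base pairs (15:1 bp:drug) in TE with 5 mM NaCl. Absorbance at 260 nm was recorded from 30-97 °C at 0.5 °C/min, with readings every 0.5 °C. Curves were normalized, smoothed and differentiated. Tmmax = derivative peak maximum; Tmint = middle of the integrated area; Tm1/2 = middle of the peak at half height.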
# [21] = tested on: Nucleic Acid; experiment: Binding affinity to pUC18 DNA containing 50% AT assessed as middle of the peak at half height melting temperature at 1 uM by spectrophotometry analysis; assay type: nucleic-acid assay; summary of the method: as §3
# [22] = tested on: Nucleic Acid; experiment: Binding affinity to pUC18 DNA containing 50% AT assessed as middle of the integrated surface melting temperature at 1 uM by spectrophotometry analysis; assay type: nucleic-acid assay; summary of the method: as §3
# [23] = tested on: Nucleic Acid; experiment: Binding affinity to polydAdT DNA containing 100% AT assessed as maximum melting temperature at 1 uM by spectrophotometry analysis; assay type: nucleic-acid assay; summary of the method: as §3
# [24] = tested on: Nucleic Acid; experiment: Binding affinity to polydAdT DNA containing 100% AT assessed as middle of the peak at half height melting temperature at 1 uM by spectrophotometry analysis; assay type: nucleic-acid assay; summary of the method: as §3
# [25] = tested on: Nucleic Acid; experiment: Binding affinity to polydAdT DNA containing 100% AT assessed as middle of the integrated surface melting temperature at 1 uM by spectrophotometry analysis; assay type: nucleic-acid assay; summary of the method: as §3
# [26] = tested on: Mus musculus; experiment: Toxicity in Plasmodium berghei ANKA-infected CD1 mice (Mus musculus) assessed as mortality at 30 mg/kg, intraperitoneally; assay type: organism-based; set-up: dose 30 mg/kg, route intraperitoneal; settings: in vivo, ip
# Summary of the method: (§4)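 Peters 4-day suppressive test, P. berghei ANKA: 18-20 g mice infected iv with 2 × 10^6 parasitized red cells day 0; compounds freshly made in 10% DMSO in sterile PBS, given ip from 2 h postinfection and on days 1-3; daily dose 30 mg/kg or 50 mg/kg; deaths recorded.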
# [27] = tested on: Mus musculus; experiment: Toxicity in ip dosed Swiss mouse assessed as mortality at 30 mg/kg, ip; assay type: organism-based; set-up: dose 30 mg/kg, route intraperitoneal; settings: in vivo; summary of the method: as §4
# [28] = tested on: Plasmodium berghei; experiment: Antiplasmodial activity against Plasmodium berghei ANKA infected in Swiss mice (Mus musculus) assessed as reduction of parasitaemia at 30 mg/kg, intraperitoneally; assay type: functional, organism-based; set-up: dose 30 mg/kg
# Summary of the method: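 Swiss mice (18-20 g) infected intravenously on day 0 with 2 × 10^6 P. berghei ANKA parasitized red cells. Compound was freshly prepared in 10% DMSO in sterile PBS and given ip, first 2 h postinfection, then on days +1-3 (4-day suppressive test). On day +4, parasitemia was counted microscopically on Giemsa-stained tail-blood films.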
SMILES,IC50 [1],IC50 [2],IC50 [3],IC50 [4],IC90 [4],IC50 [5],IC90 [5],IC50 [6],IC90 [6],IC50 [7],IC90 [7],IC50 [8],IC90 [8],IC50 [9],IC90 [9],IC50 [10],IC90 [10],IC50 [11],IC90 [11],IC50 [12],other results
CC(C)NCCNc1ccnc2cc(Cl)ccc12,8.9 nM,47.4 nM,22.6 nM,35.2 nM,65.6 nM,35.6 nM,67.8 nM,29 nM,59.4 nM,63.7 nM,135 nM,63.2 nM,132 nM,64 nM,107 nM,129 nM,218 nM,86.1 nM,164 nM,169 nM,IC90 [12]: 320 nM; IC50 [13]: 130 nM; IC90 [13]: 285 nM; IC50 [14]: 171 nM; IC90 [14]: 316 nM; IC50 [15]: 239 nM; IC90 [15]: 369 nM; IC50 [16]: 64000 nM; IC50 [17]: 30400 nM; Kd [18]: 17500 nM; Kd [19]: 8000 nM; Tm [20]: 73 °C; Tm [21]: 74.5 °C; Tm [22]: 73.9 °C; Tm [23]: 46.6 °C; Tm [24]: 46.5 °C; Tm [25]: 46.5 °C
CN(C)CCC(NCCNc1ccnc2cc(Cl)ccc12)c1ccccc1 (configuration not stated),7.1 nM,61.9 nM,25.6 nM,8.1 nM,14.4 nM,12.2 nM,16.7 nM,8.8 nM,16.9 nM,65.2 nM,144 nM,61.7 nM,177 nM,161 nM,318 nM,158 nM,310 nM,64.4 nM,196 nM,99.8 nM,IC90 [12]: 260 nM; IC50 [13]: 87.1 nM; IC90 [13]: 247 nM; IC50 [14]: 129 nM; IC90 [14]: 267 nM; IC50 [15]: 244 nM; IC90 [15]: 376 nM; IC50 [16]: 27000 nM; Activity [26]: Toxic; Activity [27]: Toxic; Activity [28]: Active; IC50 [17]: 7300 nM; Kd [18]: 7000 nM; Kd [19]: 8000 nM; Tm [20]: 74.4 °C; Tm [21]: 76.5 °C; Tm [22]: 75.5 °C; Tm [23]: 46.8 °C; Tm [24]: 47.4 °C; Tm [25]: 47.1 °C
